Apaf-1 act: human Apaf-1 activation; O14727; Apaf-1 apoptosome caspase-3 activation, DEVD-Rh110 fluorescence; stronger effect = lower value; activity change, negative = activation, % at 20 µM; actives 0.31% (n = 330,000); AID 489031;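 active means activity change at or below -40% at 20 µM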
Target sequence (O14727 whole entry, looked up): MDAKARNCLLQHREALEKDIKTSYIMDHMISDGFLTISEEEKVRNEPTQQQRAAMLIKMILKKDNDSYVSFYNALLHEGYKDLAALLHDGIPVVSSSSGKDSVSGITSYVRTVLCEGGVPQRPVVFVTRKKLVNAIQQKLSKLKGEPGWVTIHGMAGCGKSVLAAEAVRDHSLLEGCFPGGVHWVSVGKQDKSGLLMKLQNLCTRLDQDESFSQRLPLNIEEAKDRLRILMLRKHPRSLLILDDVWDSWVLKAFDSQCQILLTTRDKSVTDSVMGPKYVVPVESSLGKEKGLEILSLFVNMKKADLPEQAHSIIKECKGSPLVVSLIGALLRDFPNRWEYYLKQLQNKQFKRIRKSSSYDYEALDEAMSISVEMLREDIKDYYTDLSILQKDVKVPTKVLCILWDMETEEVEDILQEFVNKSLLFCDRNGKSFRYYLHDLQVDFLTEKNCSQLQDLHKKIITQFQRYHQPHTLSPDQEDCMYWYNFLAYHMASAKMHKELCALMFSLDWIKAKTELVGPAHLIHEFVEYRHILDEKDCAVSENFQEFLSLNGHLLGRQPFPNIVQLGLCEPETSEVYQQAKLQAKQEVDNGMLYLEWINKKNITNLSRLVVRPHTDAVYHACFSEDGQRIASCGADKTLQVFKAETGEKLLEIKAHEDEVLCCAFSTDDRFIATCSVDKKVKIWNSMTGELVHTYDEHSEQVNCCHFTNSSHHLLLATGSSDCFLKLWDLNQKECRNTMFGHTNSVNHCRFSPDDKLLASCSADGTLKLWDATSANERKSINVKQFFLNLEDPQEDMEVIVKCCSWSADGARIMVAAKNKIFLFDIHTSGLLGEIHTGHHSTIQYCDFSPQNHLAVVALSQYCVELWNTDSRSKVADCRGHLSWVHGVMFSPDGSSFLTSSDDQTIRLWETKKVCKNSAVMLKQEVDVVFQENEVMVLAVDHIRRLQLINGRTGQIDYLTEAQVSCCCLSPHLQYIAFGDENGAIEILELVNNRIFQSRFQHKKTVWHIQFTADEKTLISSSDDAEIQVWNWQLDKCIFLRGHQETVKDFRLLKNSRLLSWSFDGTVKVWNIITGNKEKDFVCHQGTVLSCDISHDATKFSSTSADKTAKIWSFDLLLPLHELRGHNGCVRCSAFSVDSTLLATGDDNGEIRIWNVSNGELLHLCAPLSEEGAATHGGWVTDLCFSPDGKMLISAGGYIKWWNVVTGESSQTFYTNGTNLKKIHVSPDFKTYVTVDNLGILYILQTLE
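System: Reconstituted apoptosome of Apaf-1, cytochrome c, caspase-9, procaspase-3 | Reagent: dATP, cytochrome c, and (Z-DEVD)2-Rh110 caspase-3 substrate | Times: 30 min compound preincubation and 50 min reaction, both room temperature | Detection: Caspase-3-released Rh110 fluorescence, 540 nm emission, 480 nm excitation | Measure: Caspase-3 activity via Apaf-1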
Rh110 act interf: interferes with Rh110 fluorescence, flagging false Apaf-1 activators; shares compounds with Apaf-1 act; Rh110 fluorescence interference, quenched caspase reaction, Ex480/Em540; fluorescence interference (activity change), % at 20 µM, hits read low; 980 tested, under 10 active; AID 504616;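 active means mean activity change at or below -40% when tested at 20 µM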
Apaf-1 act conf: confirmation of human Apaf-1 activators. shares compounds with Apaf-1 act. reconstituted apoptosome caspase-3 activity, DEVD-Rh110 fluorescence; stronger effect = lower value. activity change, negative = activation, % at 20 µM. actives 5% (n = 980);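 active means mean activity change at or below -40%, meaning activation of 40% or more, at 20 µM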
A number is an active result; n = inactive; x = not tested or not shown. These entries were drawn from the full list.

SMILES	Apaf-1 act	Rh110 act interf	Apaf-1 act conf
C=CCN1C=C2C(=O)C(C)(OC(=O)CCC(=O)OC)C(=O)C(Br)=C2C=C1c1ccc(OC)cc1 (stereo unspecified)	n	x	x
CCCCC(CCC(=O)Nc1cc([N+](=O)[O-])ccc1O)C(=O)O (stereo unspecified)	-227.0	n	n
COC(=O)C1=C(C)N(Cc2ccccc2)C(=NCc2cccc(Cl)c2)N[C@H]1c1ccccc1	n	x	x
COc1ccc(CNC(=O)c2c(C)oc3c2C(=O)c2ccccc2C3=O)cc1	n	x	x
O=C(NCc1cccs1)c1cccc(S(=O)(=O)N2CCCCC2)c1	n	x	x
CNC[C@@H]1Oc2ccc(NC(=O)Nc3cccc4ccccc34)cc2C(=O)N([C@@H](C)CO)C[C@@H]1C	n	x	x
COC(=O)c1ccc(COC(=O)CCS(=O)(=O)c2ccc(C)cc2)cc1	-53	n	n
COc1cc(C)c2c(c1C=O)Oc1c(c(C)c(O)c3c1C(O)OC3=O)OC2=O (stereo unspecified)	n	x	x
COc1ccc(C(=O)Nc2ccccc2C(=O)N(Cc2ccco2)C(C(N)=O)C(C)C)cc1 (stereo unspecified)	-351	n	n
CC(C)(C)CC(C)(C)c1ccc(OCCOCC[N+](C)(C)Cc2ccccc2)cc1	n	x	x
Cn1c(Cc2ccccc2)n[nH]c1=S	n	x	x
CCOC(=O)c1sc2nc3c(SCC(=O)O)cc(C(=O)c4ccccc4O)cn3c(=O)c2c1C	-189.2	n	n
COc1ccc(-c2nn(-c3ccccc3)cc2/C=C(\C#N)C(N)=O)cc1[N+](=O)[O-]	-53	n	n
O=C(NCc1cccnc1)c1cc(Sc2cccc(Cl)c2)nc2ccccc12	-47	n	n
CN1CCCC1CCNc1ccc2sc3ccccc3c(=O)c2c1 (stereo unspecified)	n	x	x
COc1ccccc1NC(=O)Nc1ccc(C(=O)N2CCCCC2)cc1	-80.1	n	n
N#Cc1sc2nc(-c3ccccc3)cc(-c3ccco3)c2c1N	n	x	x
CCC1Oc2ccccc2N(CC(=O)NC2CCCCC2C)C1=O (stereo unspecified)	-224.4	n	n
CC1CC(C)(C)NC(=O)O1 (stereo unspecified)	-88	n	n
C#CCOCCOCCOCCNc1nc(N2CCN(C(=O)CCCCCCCCCCNC(=O)[C@H](CCCCN)n3cc(CCO)nn3)CC2)nc(N2CCN(C(=O)CCCCCCCCCCNC(=O)[C@@H]([C@H](C)O)n3cc(C)nn3)CC2)n1	n	x	x
COCc1ccc(C(=O)N2CCCC(Nc3ccc(C(C)C)cc3)C2)o1 (stereo unspecified)	-107.3	n	n
COC(=O)c1[nH]c(=O)c2ccccc2c1O	n	x	x
CC(=O)c1ccc(OCC(=O)NCC(c2ccco2)N2CCCCC2)cc1 (stereo unspecified)	-43.9	n	n
COC(=O)c1ccc(C(=O)OC)c(NC(=O)CN2CCN(c3ccccc3)CC2)c1	-191	n	n
Cc1[nH]n(-c2ccccc2)c(=O)c1/C=N/NC(=O)c1cccc([N+](=O)[O-])c1	n	x	x
SMILES	Apaf-1 act	Rh110 act interf	Apaf-1 act conf
O=C(Nc1ccc2nc(-c3ccco3)c(-c3ccco3)nc2c1)N1CCCCCC1	n	x	x
CN(C)CCCNC(=O)C[C@H]1C[C@H](C(=O)N2CCCCC2)[C@@]2(C)c3[nH]c4cc(-c5ccco5)ccc4c3CCN2C1=O	n	x	x
O=C(NC(=S)Nn1cnc2c(cnn2-c2ccccc2)c1=O)c1ccc(Oc2ccccc2)cc1	n	x	x
CC1=NN(c2ccccc2)C(=O)/C1=C\c1ccc(Oc2ccc([N+](=O)[O-])cc2[N+](=O)[O-])cc1	n	x	x
c1ccc(C(c2nnnn2C2CCCCC2)N2CCc3ccccc3C2)nc1 (stereo unspecified)	n	x	x
Cc1[nH]cnc1CSCc1ccc(Cl)cc1	-426	n	n
Cc1c(Cc2ccccc2)sc(/N=C/c2c(O)ccc3ccccc23)c1C(N)=O	-63	n	n
COc1ccc(-n2nc3c(N4CCC(C(=O)NCc5ccccc5C)CC4)nnc(C)c3c2C)cc1	n	x	x
Cc1nc2ccc(Cl)cc2c(-c2ccccc2Cl)c1CC(=O)O	-42	n	n
CCCCn1c(NC(=O)c2ccc(Br)o2)c(S(=O)(=O)c2ccccc2)c2nc3ccccc3nc21	n	x	x
Nc1nc2ccc(OC(F)(F)F)cc2s1	n	x	x
Cc1ccc(NC(=O)CCC(=O)OCc2ccc(Br)cc2)cc1	-46	n	n
CCC(CO)Oc1cc(NCc2cccc(C)c2)c2ncn(C(C)C)c2c1 (stereo unspecified)	n	x	x
Cc1cnc(NC(=O)C2=C(O)c3ccccc3S(=O)(=O)N2C)s1	n	x	x
CCN1CCN(C2=C(NS(=O)(=O)c3ccccc3)C(=O)c3ccccc3C2=O)CC1	n	x	x
CCCCCc1ccc(OCCC[n+]2ccccc2)c(CCCCC)c1	n	x	x
N#Cc1c(N2CCCCC2)nc(N)c2c(N)nc3c(c12)CC(c1ccccc1)O3 (stereo unspecified)	n	x	x
Nc1ccc2nc3c(c(Cl)c2c1)CCCC3	n	x	x
OCCN1CCN(CCCN2c3ccccc3Sc3ccc(Cl)cc32)CC1	n	x	x
CCc1ccccc1NC(=O)CCNS(=O)(=O)c1cc(Br)cnc1N	n	x	x
Cc1ccc(C(=O)Nc2ccccn2)cc1S(=O)(=O)N1CCOCC1	n	x	x
CC(C)COC(=O)c1nnsc1NC(=O)Nc1ccccc1	-63	n	n
CCN1CCN(c2ccc(S(=O)(=O)N3CCCCC3)cc2NC(=O)COc2ccc(Cl)c(C)c2)CC1	n	x	x
Cc1ccc(F)c(NC(=S)Nc2cccc3ccccc23)c1	n	x	x
CCCCCn1c(NC(=O)c2ccco2)c(S(=O)(=O)c2ccc(C)cc2)c2nc3ccccc3nc21	n	x	x
SMILES	Apaf-1 act	Rh110 act interf	Apaf-1 act conf
COc1ccc(NC(=S)N2CCC(C(=O)c3ccc(C)cc3)CC2)cc1	-103	n	n
CCOC(=O)CSc1nc2cc(C(=O)NCc3ccco3)ccc2c(=O)n1-c1ccc(F)cc1	-105	n	n
CCOC(=O)N1CCN(c2ccc([N+](=O)[O-])cc2)CC1	-141.8	n	n
CC(=O)OCC1=C(C(=O)O)N2C(=O)C(NC(=O)C(C)Cn3nc(C)c(Cl)c3C)C2SC1 (stereo unspecified)	-90.2	n	n
Cc1ccc(C(=O)NC(=S)Nc2cccc3nsnc23)cc1	n	x	x
CCOc1ccc(NC(=S)Nc2cccc3cnccc23)cc1	n	x	x
CCOC(=O)C1CCN(C2=C(NS(=O)(=O)c3ccc(Br)cc3)C(=O)c3ccccc3C2=O)CC1	n	x	x
O=c1[nH]c(Nc2ccc(F)cc2)cc2ccccc12	n	x	x
NS(=O)(=O)c1ccc2c(c1)C1C=CCC1C(C1CC=CCC1)N2 (stereo unspecified)	n	x	x
COC(=O)c1ccc(-c2ncc(-c3cccc4ccccc34)o2)cc1	n	x	x
CCOC(=O)C1CCCN(C(=O)c2cc(S(=O)(=O)N3CCCCCC3)ccc2OC)C1 (stereo unspecified)	n	x	x
COc1ccc(S(N)(=O)=O)cc1-c1nnc2c3ccccc3c(C)nn12	-54	n	n
C/C=N/NC(=O)c1cc(Br)ccc1O	n	x	x
CCCC[n+]1ccn(C2=C([O-])c3ccccc3C(=O)/C2=N\S(=O)(=O)c2ccc(Cl)cc2)c1	n	x	x
